According to ChEMBL document CHEMBL1151228, “Three cyclooctapeptides and one glycoside from Microtoena prainiana” (J Nat Prod, 2004):
Active and inactive are the calls of the source. The rule behind the calls is not given here. Where a SMILES comes first, the peptide text is derived from it.

Columns and labels:
Human alphaherpesvirus 2 = experiment: Antiviral activity against HSV2 333 infected in african green monkey Vero cells assessed as virus-induced cytopathic effect at 250 ug/ml; format: functional, organism-based
Procedure, shortened: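 Vero cells infected with HSV-2 (strain 333); inhibition of viral replication read as cytopathic effect (CPE); compounds tested at 250 µg/mL; acyclovir as positive drug control.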

[1] = biological target: Angiotensin-converting enzyme (Homo sapiens) (UniProt P12821); experiment: Inhibition of ACE at 1 mg/ml
Chain of Angiotensin-converting enzyme (Homo sapiens) (P12821 whole entry): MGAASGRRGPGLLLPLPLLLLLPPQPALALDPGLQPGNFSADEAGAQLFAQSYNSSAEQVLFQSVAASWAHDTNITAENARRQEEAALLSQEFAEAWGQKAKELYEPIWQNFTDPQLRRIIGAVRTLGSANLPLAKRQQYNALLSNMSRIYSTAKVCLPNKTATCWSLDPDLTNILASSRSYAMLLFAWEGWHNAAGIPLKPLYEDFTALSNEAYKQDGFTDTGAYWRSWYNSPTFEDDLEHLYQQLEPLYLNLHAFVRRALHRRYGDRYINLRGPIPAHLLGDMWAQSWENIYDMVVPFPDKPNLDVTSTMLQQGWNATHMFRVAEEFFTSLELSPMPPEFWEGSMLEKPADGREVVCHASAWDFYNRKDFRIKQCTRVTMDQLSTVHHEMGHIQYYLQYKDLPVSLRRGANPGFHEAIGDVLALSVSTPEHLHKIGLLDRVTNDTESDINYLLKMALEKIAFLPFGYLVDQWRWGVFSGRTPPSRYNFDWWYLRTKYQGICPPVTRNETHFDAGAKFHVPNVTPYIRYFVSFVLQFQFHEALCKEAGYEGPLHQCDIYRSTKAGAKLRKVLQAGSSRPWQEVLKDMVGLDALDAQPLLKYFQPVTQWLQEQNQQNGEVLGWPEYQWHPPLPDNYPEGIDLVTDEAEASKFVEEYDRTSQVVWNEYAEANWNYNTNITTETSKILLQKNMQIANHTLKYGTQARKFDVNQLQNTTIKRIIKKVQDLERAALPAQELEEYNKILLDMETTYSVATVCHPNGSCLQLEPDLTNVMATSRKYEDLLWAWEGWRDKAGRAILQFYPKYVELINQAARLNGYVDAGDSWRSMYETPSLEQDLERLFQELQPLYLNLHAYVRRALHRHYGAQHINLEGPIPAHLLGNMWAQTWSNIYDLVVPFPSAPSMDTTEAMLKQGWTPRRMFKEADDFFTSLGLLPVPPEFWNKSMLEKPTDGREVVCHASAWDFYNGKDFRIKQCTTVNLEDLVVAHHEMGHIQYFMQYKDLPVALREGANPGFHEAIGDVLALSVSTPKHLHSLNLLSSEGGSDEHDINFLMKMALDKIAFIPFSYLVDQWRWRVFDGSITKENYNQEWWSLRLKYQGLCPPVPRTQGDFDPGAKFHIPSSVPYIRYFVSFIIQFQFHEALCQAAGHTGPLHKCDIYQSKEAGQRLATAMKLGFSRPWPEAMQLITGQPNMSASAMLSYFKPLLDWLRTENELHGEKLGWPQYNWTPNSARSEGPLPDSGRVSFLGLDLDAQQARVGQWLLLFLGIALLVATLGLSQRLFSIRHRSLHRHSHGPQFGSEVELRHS
Procedure, shortened: (§1)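 ACE extract (10 µg total protein) preincubated with sample for 30 min at 37 °C. HHL substrate then added for 15 min at 37 °C. NaOH and O-phthaldialdehyde added, stopped after 10 min with HCl. His-Leu fluorescence read at ex 405/em 535 nm. % inhibition = 100×(N−S)/(N−B) against negative and blank controls. Captopril positive control; at least three determinations.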

[2] = biological target: Angiotensin-converting enzyme (Homo sapiens) (UniProt P12821); experiment: Inhibition of ACE at 0.1 mg/ml; procedure, shortened: as §1
[3] = Cytotoxicity against human N04 cells by SRB assay; format: functional, cell-based
Procedure, shortened: (§2)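 Sulforhodamine B (SRB) cytotoxicity assay on human tumour lines: breast cancer Bre04, lung cancer Lu04 and neuroma N04.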

[4] = Cytotoxicity against human Bre04 cells by SRB assay; format: functional, cell-based; procedure, shortened: as §2
[5] = Cytotoxicity against human Lu04 cells by SRB assay; format: functional, cell-based; procedure, shortened: as §2

SMILES	Activity (Human alphaherpesvirus 2)	inhibition [1] [%]	inhibition [2] [%]	IC50 [3] [µg/mL]	IC50 [4] [µg/mL]	IC50 [5] [µg/mL]
CC[C@@H](C)[C@@H]1NC(=O)[C@@H]2CCCN2C(=O)[C@H](Cc2ccc(O)cc2)NC(=O)[C@H](CC(N)=O)NC(=O)[C@H](Cc2ccccc2)NC(=O)[C@@H]2CCCN2C(=O)[C@H](CC(C)C)NC(=O)[C@@H]2CCCN2C1=O	inactive	–	–	–	–	–
COc1cc(/C=C/C(=O)O[C@H]2[C@H](O[C@@H]3O[C@@H](C)[C@H](O)[C@@H](O)[C@H]3O)[C@H]3O[C@@H](c4ccc(O)c(O)c4)CO[C@@H]3O[C@@H]2CO)ccc1O	inactive	99.8	67.5	–	–	–
C[C@@H]1O[C@@H](O[C@@H]2[C@H]3O[C@@H](c4ccc(O)c(O)c4)CO[C@@H]3O[C@H](CO)[C@H]2OC(=O)/C=C/c2ccc(O)c(O)c2)[C@H](O)[C@H](O)[C@H]1O	inactive	99.7	75.5	–	–	–
C[C@@H]1O[C@@H](O[C@H]2[C@H](O)[C@@H](COC(=O)/C=C/c3ccc(O)c(O)c3)O[C@H]3OC[C@H](c4ccc(O)c(O)c4)O[C@@H]32)[C@H](O)[C@H](O)[C@H]1O	inactive	99.3	71.4	–	–	–
CC(C)[C@@H]1NC(=O)[C@@H]2CCCN2C(=O)[C@H](Cc2ccccc2)NC(=O)CNC(=O)[C@H](C)NC(=O)[C@H](C)NC(=O)[C@H](Cc2ccccc2)NC(=O)[C@H](Cc2ccccc2)NC1=O (cyclo(AAGFPVFF))	inactive	–	–	–	–	–
CC(C)C[C@@H]1NC(=O)[C@H](C(C)C)NC(=O)[C@@H]2CCCN2C(=O)[C@H](Cc2ccccc2)NC(=O)[C@H](C)NC(=O)[C@H](C(C)C)NC(=O)[C@@H]2CCCN2C(=O)[C@H](Cc2ccc(O)cc2)NC1=O (cyclo(AFPVLYPV))	inactive	–	–	–	–	–
CC(C)C[C@@H]1NC(=O)[C@H](Cc2ccc(O)cc2)NC(=O)[C@@H]2CCCN2C(=O)[C@H](C(C)C)NC(=O)[C@H](C)NC(=O)[C@H](Cc2ccccc2)NC(=O)[C@@H]2CCCN2C(=O)[C@H](C(C)C)NC1=O [MICROTOENIN A] (cyclo(AVPYLVPF))	–	–	–	> 100	> 100	> 100
CC(C)[C@@H]1NC(=O)[C@H](Cc2ccccc2)NC(=O)[C@H](Cc2ccccc2)NC(=O)[C@H](C)NC(=O)[C@H](C)NC(=O)CNC(=O)[C@H](Cc2ccccc2)NC(=O)[C@@H]2CCCN2C1=O [MICROTOENIN B] (cyclo(AAFFVPFG))	–	–	–	> 100	> 100	> 100
CC[C@H](C)[C@@H]1NC(=O)[C@@H]2CCCN2C(=O)[C@H](CC(C)C)NC(=O)[C@@H]2CCCN2C(=O)[C@H](Cc2ccccc2)NC(=O)[C@H](CC(N)=O)NC(=O)[C@H](Cc2ccc(O)cc2)NC(=O)[C@@H]2CCCN2C1=O [MICROTOENIN C] (cyclo(FPLPIPYN))	–	–	–	> 100	> 100	> 100
